The text below walks through data of ChEMBL document CHEMBL3112485, “7-Chloroquinolinotriazoles: synthesis by the azide-alkyne cycloaddition click chemistry, antimalarial activity, cytotoxicity and SAR studies” (Eur J Med Chem, 2014).

SMILES strings stand for the structures. pIC50: −log10 of the molar value.

One data set relates to Plasmodium falciparum. Kind of data set: Antimalarial activity against chloroquine-resistant and mefloquine-sensitive Plasmodium falciparum W2 infected in human erythrocytes after 48 hrs by HRP2-ELISA. The class given is functional, organism-based. The note with it: W2, 48 h; for pIC50: read-out: IC50; for IC50: read-out: pIC50 (converted). The method, boiled down:
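Ring-stage cultures sorbitol-synchronized; RBC suspension at 0.05% parasitemia, 1.5% hematocrit in RPMI with 10% human plasma, exposed to serial compound concentrations 48 h. Background wells harvested at 24 h and subtracted. Freeze-thaw lysis, then anti-HRP2 sandwich ELISA with TMB, absorbance 450 nm. IC50 from sigmoidal dose-response versus drug-free and standard-drug controls; triplicate per concentration, experiments in duplicate.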

Data set [1] is described as follows: Selectivity index, ratio of CC50 for human HepG2 cells to IC50 for chloroquine-resistant and mefloquine-sensitive Plasmodium falciparum W2. It counts as functional.
Data set [2] can be described thus: Cytotoxicity against human HepG2 cells after 24 hrs by MTT assay. It counts as cell-based.

Consider `COc1c(F)c(F)cc(C(=O)OCc2cn(-c3ccnc4cc(Cl)ccc34)nn2)c1F`, for which the pIC50 (commonly the IC50 on a negative log10 scale, so that one unit is a factor of ten) in the data set with Plasmodium falciparum was less than 3.95. Besides, the “Ratio CC50/IC50” value in data set [1] was less than 20. Moreover, the half-maximal cytotoxic concentration (CC50) (usually the concentration giving 50% cytotoxicity) at 24 h in data set [2] is greater than 2230 µM.

With `CN(C)c1ccc(-c2cn(-c3ccnc4cc(Cl)ccc34)nn2)cc1`, in the data set with Plasmodium falciparum, the pIC50 is 4.39 and the IC50 is 39.8 µM. In data set [1], the “Ratio CC50/IC50” value is reported as greater than 71.1. In data set [2], this molecule yielded a CC50 at 24 h greater than 2860 µM.

Regarding `Fc1ccc(-c2cn(-c3ccnc4cc(Cl)ccc34)nn2)cc1`, the pIC50 in the data set on Plasmodium falciparum was less than 3.81. In addition, the “Ratio CC50/IC50” value in data set [1] was less than 20. In addition, the CC50 at 24 h in data set [2] is greater than 3090 µM.

In the case of `Cc1ccc(-c2cn(-c3ccnc4cc(Cl)ccc34)nn2)cc1`, the pIC50 with Plasmodium falciparum is less than 3.81. For the same molecule, the “Ratio CC50/IC50” value in data set [1] is listed as less than 2.2. Further, in data set [2], it took 352 µM to reach half-maximal cytotoxicity (CC50 at 24 h).

With `Clc1ccc2c(-n3cc(-c4ccccc4)nn3)ccnc2c1`, in the data set on Plasmodium falciparum, the pIC50 is less than 4.10. Besides, the “Ratio CC50/IC50” value in data set [1] is less than 7.2. Besides, the midpoint of cytotoxicity in data set [2], the CC50 at 24 h, lay at 574 µM.

As to `OCCCc1cn(-c2ccnc3cc(Cl)ccc23)nn1`, in the data set on Plasmodium falciparum, the pIC50 was 5.02 and the IC50 was 10 µM. For the same molecule, in data set [1], the “Ratio CC50/IC50” value came out at 15.7. The molecule further returned a CC50 at 24 h in data set [2] of 151 µM.

With `CC(C)(O)c1cn(-c2ccnc3cc(Cl)ccc23)nn1`, in the data set with Plasmodium falciparum, the negative logarithm of the IC50 (pIC50) is 4.04. The “Ratio CC50/IC50” value in data set [1] is recorded as 4.9. Also, in data set [2], the CC50 at 24 h is 442 µM.

As for `Clc1ccc2c(-n3cc(C4CCCCC4)nn3)ccnc2c1`, in the data set on Plasmodium falciparum, the negative-log IC50 (pIC50) is less than 4.10. Also, the “Ratio CC50/IC50” value in data set [1] was less than 40. Besides, the CC50 at 24 h in data set [2] was greater than 3200 µM.

With `COc1ccc2cc(-c3cn(-c4ccnc5cc(Cl)ccc45)nn3)ccc2c1`, the negative-log IC50 (pIC50) with Plasmodium falciparum is less than 3.89. In data set [1], the “Ratio CC50/IC50” value is listed as less than 20. Besides, the CC50 at 24 h in data set [2] is greater than 2590 µM.

Take `O=C(OCCCc1cn(-c2ccnc3cc(Cl)ccc23)nn1)c1ccccc1`: the pIC50 in the data set with Plasmodium falciparum is less than 3.89. In data set [1], the “Ratio CC50/IC50” value is listed as less than 9.4. The same molecule came in with a half-maximal cytotoxic concentration (CC50) at 24 h in data set [2] of 1200 µM.

Regarding `COc1ccc(C(=O)OCCCc2cn(-c3ccnc4cc(Cl)ccc34)nn2)cc1`, the pIC50 in the data set with Plasmodium falciparum is less than 3.95. Also, the “Ratio CC50/IC50” value in data set [1] was less than 3. The molecule further registered a CC50 at 24 h in data set [2] of 347 µM.

As for `CCc1ccc(C(=O)OCCCc2cn(-c3ccnc4cc(Cl)ccc34)nn2)cc1`, the pIC50 in the data set with Plasmodium falciparum is less than 3.92. In data set [1], the “Ratio CC50/IC50” value is recorded as less than 21.4. Further, the CC50 at 24 h in data set [2] was greater than 2550 µM.

As to `O=C(OCCCc1cn(-c2ccnc3cc(Cl)ccc23)nn1)c1ccc(C(F)(F)F)cc1`, the pIC50 in the data set on Plasmodium falciparum is less than 3.96. Further, the “Ratio CC50/IC50” value in data set [1] is less than 20. The molecule further yielded a CC50 at 24 h in data set [2] greater than 2170 µM.

Turning to `CC(C)(C)c1ccc(C(=O)OCCCc2cn(-c3ccnc4cc(Cl)ccc34)nn2)cc1`, the pIC50 in the data set with Plasmodium falciparum was less than 3.95. Also, the “Ratio CC50/IC50” value in data set [1] is listed as less than 20. For the same molecule, the CC50 at 24 h in data set [2] is greater than 2230 µM.

With `Cc1ccc(C(=O)OCCCc2cn(-c3ccnc4cc(Cl)ccc34)nn2)cc1`, the pIC50 with Plasmodium falciparum is less than 3.91. Also, in data set [1], the “Ratio CC50/IC50” value was less than 20. Also, in data set [2], the CC50 at 24 h is greater than 2460 µM.

Regarding `CCc1ccc(C(=O)OCc2cn(-c3ccnc4cc(Cl)ccc34)nn2)cc1`, the pIC50 with Plasmodium falciparum is less than 3.89. Also, in data set [1], the “Ratio CC50/IC50” value is less than 20. Further, the CC50 at 24 h in data set [2] is greater than 2550 µM.

Regarding `CCc1ccccc1C(=O)OCc1cn(-c2ccnc3cc(Cl)ccc23)nn1`, in the data set with Plasmodium falciparum, the pIC50 was less than 3.89. Further, the “Ratio CC50/IC50” value in data set [1] is less than 20. This molecule returned a CC50 at 24 h in data set [2] greater than 2550 µM.

For `CC(C)(C)c1ccc(C(=O)OCc2cn(-c3ccnc4cc(Cl)ccc34)nn2)cc1`, in the data set on Plasmodium falciparum, the pIC50 is less than 3.92. Besides, in data set [1], the “Ratio CC50/IC50” value is recorded as less than 20. In data set [2], this molecule showed a CC50 at 24 h greater than 2380 µM.

As for `O=C(OCc1cn(-c2ccnc3cc(Cl)ccc23)nn1)c1ccccc1`, in the data set on Plasmodium falciparum, the pIC50 is less than 3.86. The “Ratio CC50/IC50” value in data set [1] is less than 20. The CC50 at 24 h in data set [2] was greater than 2750 µM.

Regarding `O=C(OCc1cn(-c2ccnc3cc(Cl)ccc23)nn1)c1ccc(C(F)(F)F)cc1`, the pIC50 with Plasmodium falciparum is less than 3.94. The “Ratio CC50/IC50” value in data set [1] is reported as less than 9.2. Further, in data set [2], the cytotoxic concentration (CC50) at 24 h stood at 1070 µM.

`COc1ccc(C(=O)OCc2cn(-c3ccnc4cc(Cl)ccc34)nn2)cc1`: the pIC50 with Plasmodium falciparum is less than 3.90. The “Ratio CC50/IC50” value in data set [1] is listed as less than 2.4. The same molecule gave a half-maximal cytotoxic concentration (CC50) at 24 h in data set [2] of 303 µM.

Regarding `O=C(OCc1cn(-c2ccnc3cc(Cl)ccc23)nn1)c1ccc(Cl)cc1`, in the data set on Plasmodium falciparum, the pIC50 is 4.65 and the IC50 is 22.9 µM. Also, in data set [1], the “Ratio CC50/IC50” value worked out at 21.5. For the same molecule, the CC50 at 24 h in data set [2] came out at 484 µM.

As for `CCN(CC)Cc1cn(-c2ccnc3cc(Cl)ccc23)nn1`, the pIC50 with Plasmodium falciparum was less than 3.78. For the same molecule, the “Ratio CC50/IC50” value in data set [1] is less than 11.2. Moreover, in data set [2], the CC50 at 24 h was determined as 1850 µM.

With `CN(C)Cc1cn(-c2ccnc3cc(Cl)ccc23)nn1`, in the data set with Plasmodium falciparum, the negative logarithm of the IC50 (pIC50) was 4.56 and the IC50 was 26.9 µM. Besides, the “Ratio CC50/IC50” value in data set [1] is recorded as 67.5. This molecule returned a CC50 at 24 h in data set [2] of 1850 µM.

Regarding `Clc1ccc2c(-n3cc(CN4CCOCC4)nn3)ccnc2c1`, the pIC50 with Plasmodium falciparum was less than 3.82. Moreover, the “Ratio CC50/IC50” value in data set [1] is recorded as less than 20. In data set [2], the CC50 at 24 h is greater than 3040 µM.

Turning to `Clc1ccc2c(-n3cc(CN4CCCCC4)nn3)ccnc2c1`, the pIC50 in the data set with Plasmodium falciparum was less than 3.82. Besides, in data set [1], the “Ratio CC50/IC50” value is less than 7.2. This molecule had a CC50 at 24 h in data set [2] of 1110 µM.

`OC1CCN(Cc2cn(-c3ccnc4cc(Cl)ccc34)nn2)CC1`: in the data set with Plasmodium falciparum, the pIC50 is 4.39 and the IC50 was 40.7 µM. For the same molecule, in data set [1], the “Ratio CC50/IC50” value worked out at 22.7. This molecule also came in with a cytotoxic concentration (CC50) at 24 h in data set [2] of 930 µM.

`CCN(CC)CCCC(C)Nc1ccnc2cc(Cl)ccc12` (configuration not stated) [CHLOROQUINE] returned a half-maximal cytotoxic concentration (CC50) at 24 h in data set [2] of 810 µM.
